# Experimental data pooled from the literature.
# Compare with care: the assays were run in different laboratories.
# Target: Serine/threonine-protein kinase SIK1 (SIK1, Homo sapiens, UniProt P57059)
read-out,action,technique,cells,tested at,quantity,value,Compound
enzyme activity,inhibitor,radiometric,,1 µM,remaining activity,98%,CC(C)(C)c1nc(-c2cccc(NS(=O)(=O)c3c(F)cccc3F)c2F)c(-c2ccnc(N)n2)s1
enzyme activity,inhibitor,,,0.1 µM,activity vs control,103%,Cc1cc(NC(=O)c2cccc3cc(-c4cccc5[nH]nc(N)c45)ccc23)ccc1F
binding,,,,1 µM,remaining binding,100%,CN(c1nccc(-c2cnn3ncccc23)n1)C1CC1
enzyme activity,inhibitor,,,1 µM,remaining activity,62.8%,CC(C)(O)[C@H]1CC[C@H](Nc2ccc3ncc(-c4cccc(C(F)(F)F)c4)n3n2)CC1
enzyme activity,inhibitor,,,5 µM,remaining activity,98.3%,O=C(Nc1cnn(-c2csc(C(=O)NC3COC3)c2)c1)Nc1c(F)cccc1Cl
binding,,,,1 µM,remaining binding,100%,Cc1cnn2ncc(-c3ccnc(N(C)C)n3)c2c1
enzyme activity,inhibitor,,,0.3 µM,inhibition,13%,Cc1ccc(Nc2nccc(N(C)c3ccc4c(C)n(C)nc4c3)n2)cc1S(N)(=O)=O
enzyme activity,inhibitor,radiometric,,1 µM,remaining activity,109%,Cc1cnc(NC2CCOCC2)nc1-n1cnc(C(=O)NC(CN)c2cc(F)cc(Cl)c2)c1 (centres unmarked)
enzyme activity,inhibitor,,,23.5 nM,remaining activity,57%,Cc1ccc(C(=O)Nc2ccc(CN3CCN(C)CC3)c(C(F)(F)F)c2)cc1C#Cc1cnc2cccnn12
binding,,,,1 µM,remaining binding,100%,CN(CCCC(F)(F)F)c1nccc(-c2cnn3ncccc23)n1
enzyme activity,inhibitor,radiometric,,1 µM,remaining activity,90%,CC(C)(C)c1nc2c(s1)c1nc(N)ncc1c1ccc(NS(=O)(=O)c3c(F)cccc3F)c(F)c12
enzyme activity,inhibitor,,,1 µM,remaining activity,97%,COc1cc(Cl)c(C(=O)N[C@@H](CN[C@H]2CC[C@@H](N)CC2)Cc2ccc(C#N)cc2)cc1-c1ccc(CN[C@H](C)c2ccc(C)cc2)o1
target engagement in cells,inhibitor,chemoproteomics,Huh-7,1 µM,inhibition,-51.3%,CCN1CCN(Cc2ccc(NC(=O)c3ccc(C)c(Oc4ccnc5[nH]ccc45)c3)cc2C(F)(F)F)CC1
enzyme activity,inhibitor,,,5 µM,remaining activity,102%,O=C(Nc1cnn(-c2csc(C(=O)NC3COC3)c2)c1)Nc1ccccc1Cl
